Substitutions are numbered along the chain they refer to. Numbers in names are those of the source.
T1: Oleandomycin glycosyltransferase (Streptomyces antibioticus), Q53685 [P67T]
T1 sequence (whole entry): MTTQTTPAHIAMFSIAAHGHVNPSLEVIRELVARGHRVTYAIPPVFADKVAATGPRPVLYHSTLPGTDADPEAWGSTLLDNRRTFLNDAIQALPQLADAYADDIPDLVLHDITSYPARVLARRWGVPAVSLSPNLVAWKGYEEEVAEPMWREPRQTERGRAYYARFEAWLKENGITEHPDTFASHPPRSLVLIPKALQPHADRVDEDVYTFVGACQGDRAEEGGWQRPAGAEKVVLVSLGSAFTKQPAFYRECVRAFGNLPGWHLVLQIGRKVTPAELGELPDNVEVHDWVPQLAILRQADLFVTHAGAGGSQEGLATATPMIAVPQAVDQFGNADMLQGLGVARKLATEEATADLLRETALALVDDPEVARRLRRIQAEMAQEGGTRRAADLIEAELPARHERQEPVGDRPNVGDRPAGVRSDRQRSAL

T2: Oleandomycin glycosyltransferase (Streptomyces antibioticus), Q53685 [A242V]
T2 sequence (whole entry): T1 sequence (whole entry) with T67P, A242V

T3: Oleandomycin glycosyltransferase (Streptomyces antibioticus) (UniProt Q53685)
T3 sequence (whole entry): T1 sequence (whole entry) with T67P

T4: Oleandomycin glycosyltransferase (Streptomyces antibioticus), Q53685 [P67T,S132F,A242V]
T4 sequence (whole entry): T1 sequence (whole entry) with S132F, A242V

B1: Oleandomycin glycosyltransferase (Streptomyces antibioticus), Q53685 (protein)
chain: T1 sequence (whole entry) with T67P
B2: Oleandomycin glycosyltransferase (Streptomyces antibioticus), Q53685 P67T,S132F,A242V (protein)
chain: T1 sequence (whole entry) with S132F, A242V

Tests used:
[1] = test system: T1, Oleandomycin glycosyltransferase (Streptomyces antibioticus), Q53685 [P67T]; test: Activity of Streptomyces antibioticus OleD P67T mutant assessed as as rate of glucoside formation measured as nanomoles of product formed per minute per mg of enzyme
[2] = test system: T2, Oleandomycin glycosyltransferase (Streptomyces antibioticus), Q53685 [A242V]; test: Activity of Streptomyces antibioticus OleD A242V mutant assessed as as rate of glucoside formation measured as nanomoles of product formed per minute per mg of enzyme
[3] = target: T3, Oleandomycin glycosyltransferase (Streptomyces antibioticus); test: Activity of Streptomyces antibioticus OleD […] mutant assessed as as rate of glucoside formation measured as nanomoles of product formed per minute per mg of enzyme
[4] = target: T3, Oleandomycin glycosyltransferase (Streptomyces antibioticus); test: Activity at Streptomyces antibioticus wild-type OleD assessed as as rate of glucoside formation measured as nanomoles of product formed per minute per mg of enzyme
[5] = test system: T4, Oleandomycin glycosyltransferase (Streptomyces antibioticus), Q53685 [P67T,S132F,A242V]; test: Activity of Streptomyces antibioticus OleD P67T/S132F/A242V mutant assessed as as rate of glucoside formation measured as nanomoles of product formed per minute per mg of enzyme
[6] = substrate: Cc1cc(=O)oc2cc(O)ccc12; test: Ratio of Kcat to Km for Streptomyces antibioticus wild-type OleD assessed as as rate of glucoside formation at 10 mM using varying NDP sugar UDP-glucose concentration by enzyme kinetics assay
Procedure, shortened: (§1)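 Steady-state kinetics of wild-type OleD glucosylating the acceptor 4-methylumbelliferone to its 7-O-glucoside, with the acceptor fixed at 10 mM and donor UDP-glucose as the variable substrate. Apparent donor kinetic parameters were taken from the rate versus UDP-glucose concentration data.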

[7] = substrate: Cc1cc(=O)oc2cc(O)ccc12; test: Ratio of Kcat to Km for Streptomyces antibioticus wild-type OleD assessed as as rate of glucoside formation using varying compound concentration by enzyme kinetics assay
Procedure, shortened: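 Wild-type OleD steady-state kinetics with 4-methylumbelliferone as the variable acceptor, up to 10 mM (its solubility limit in water/DMSO), and UDP-glucose as donor. Read-out was the rate of glucoside formation. kcat/Km was obtained by linear regression of rate against acceptor concentration.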

[8] = substrate: Cc1cc(=O)oc2cc(O)ccc12; test: Activity of Streptomyces antibioticus wild-type OleD assessed as as rate of glucoside formation at 10 mM using varying NDP sugar UDP-glucose concentration by enzyme kinetics assay; procedure, shortened: as §1
[9] = substrate: Cc1cc(=O)oc2cc(O)ccc12; test: Activity of Streptomyces antibioticus OleD P67T/S132F/A242V mutant assessed as as rate of glucoside formation using varying compound concentration by enzyme kinetics assay
Procedure, shortened: (§2)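 Steady-state kinetics with the acceptor 4-methylumbelliferone as the variable substrate and UDP-Glc as donor. The acceptor limit was its solubility in water/DMSO, 10 mM. Apparent Km and kcat were derived from the saturation curve.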

[10] = substrate: Cc1cc(=O)oc2cc(O)ccc12; test: Activity of Streptomyces antibioticus OleD P67T/S132F/A242V mutant assessed as rate of glucoside formation at 10 mM using varying NDP sugar UDP-glucose concentration by enzyme kinetics assay
Procedure, shortened: (§3)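 Steady-state kinetics with donor UDP-Glc varied at a fixed concentration of the acceptor 4-methylumbelliferone. The result was reported as an apparent donor Km, with kcat from the same analysis.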

[11] = substrate: Cc1cc(=O)oc2cc(O)ccc12; test: Ratio of Kcat to Km for Streptomyces antibioticus OleD P67T/S132F/A242V mutant assessed as as rate of glucoside formation using varying compound concentration by enzyme kinetics assay; procedure, shortened: as §2
[12] = substrate: Cc1cc(=O)oc2cc(O)ccc12; test: Ratio of Kcat to Km for Streptomyces antibioticus OleD P67T/S132F/A242V mutant assessed as rate of glucoside formation at 10 mM using varying NDP sugar UDP-glucose concentration by enzyme kinetics assay; procedure, shortened: as §3

Molecule | Activity [1] [nmol/min] | Activity [2] [nmol/min] | Activity [3] [nmol/min] | Activity [4] [nmol/min] | Activity [5] [nmol/min] | also measured
CO[C@H]1C[C@H](O[C@H]2[C@H](C)[C@@H](O[C@@H]3O[C@H](C)C[C@H](N(C)C)[C@H]3O)[C@@H](C)C[C@@]3(CO3)C(=O)[C@H](C)[C@@H](O)[C@@H](C)[C@@H](C)OC(=O)[C@@H]2C)O[C@@H](C)[C@@H]1O | 200 | 70 | 1490 | 700 | 13 | 
O=C(O)Cc1cc(=O)oc2cc(O)ccc12 | 0.22 | 0.16 | 0.08 |  | 3.6 | 
O=c1c(-c2ccc(O)cc2)coc2cc(O)cc(O)c12 | 28.8 | 14.1 | 8.8 | 3.4 | 26 | 
CC(C)=CCc1cc(C(=O)Nc2c(O)c3ccc(O)c(C)c3oc2=O)ccc1O | 0.65 | 0.33 | 0.49 | 0.24 | 1.14 | 
O=c1c(O)c(-c2ccc(O)cc2)oc2cc(O)cc(O)c12 | 99.9 | 15.3 | 23 | 13.2 | 28 | 
O=c1c(-c2ccc(O)cc2)coc2cc(O)ccc12 | 16 | 8.5 | 5.5 | 4.2 | 24 | 
O=C(O)c1cc2ccc(O)cc2oc1=O | 0.022 | 0.01 | 0.022 | 0.01 | 0.62 | 
B1 |  |  |  |  |  | kcat/Km [6]: 28.8 M⁻¹ s⁻¹; kcat/Km [7]: 3 M⁻¹ s⁻¹; Km [8]: 300 µM; kcat [8]: 0.00867 s⁻¹
B2 |  |  |  |  |  | Km [9]: 140 µM; kcat [9]: 0.0247 s⁻¹; Km [10]: 0.03 min⁻¹; kcat [10]: 0.0215 s⁻¹; kcat/Km [11]: 177 M⁻¹ s⁻¹; kcat/Km [12]: 717 M⁻¹ s⁻¹
